Reference: PMC10666245 (ACS Omega, 2023)

Key:
mushroom tyrosinase [1] = assay: Mushroom tyrosinase inhibition, diphenolase assay; assay type: biochemical, Agaricus bisporus (mushroom); conditions: L-DOPA substrate; for % inhibition 500 μM ±SD Diphenolase: at 500 μM; for % inhibition ±SD Diphenolase: at 200 μM (asterisk)
In short: (§1)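 Test compound came from 10 mM DMSO stocks. […] Enzyme, diluted to 500 U/mL before plating, was preincubated 15 min with test compound, then substrate was added. A490 was read every 3 min up to 30 min.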

mushroom tyrosinase [2] = assay: Mushroom tyrosinase inhibition, monophenolase assay; assay type: biochemical, Agaricus bisporus (mushroom); conditions: L-tyrosine substrate; for pIC50 ±SEM Monophenolase: mushroom tyrosinase, pH 6.5
In short: as §1

[3] = Radical scavenging activity, DPPH assay; conditions: at 500 μM, 30 min, 37 °C
In short: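 DPPH (250 μM in methanol) was mixed with an equal volume of test compound prepared at 1 mM in methanol. Reference antioxidants were run alongside, with DMSO as negative control. A515 was read after 30 min at 37 °C, in triplicate. Scavenging = 100 × (control Abs − sample Abs)/control Abs.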

[4] = Cytotoxicity against mammalian cells; assay type: cell-based; conditions: mouse, NCTC clone L929 murine fibroblast cells
In short: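 Murine NCTC fibroblasts (ATCC clone 929) were grown in RPMI-1640 with 10% FBS, counted by hemocytometer and seeded at 6 × 10^4/well. They were exposed to test compound at 200–1.5 μM for 48 h at 37 °C in humidified 5% CO2. Viability was read by MTT, and CC50 was derived by nonlinear regression.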

| Compound | % inhibition 500 μM ±SD Diphenolase (mushroom tyrosinase [1]) | pIC50 ±SEM Monophenolase (mushroom tyrosinase [2]) | further results |
| --- | --- | --- | --- |
| O=C(c1ccc(O)c(O)c1)N1CCN(Cc2ccccc2)CC1 [Compound 1a, (4-Benzylpiperazin-1-yl)-(3,4-dihydroxyphenyl)methanone] | (37.0 ± 2.7%) | 4.42 ± 0.04 |  |
| COc1cc(C(=O)N2CCN(Cc3ccccc3)CC2)ccc1O [Compound 1b, (4-Benzylpiperazin-1-yl)(4-hydroxy-3-methoxyphenyl)methanone] | (41.6 ± 1.2%) | 4.49 ± 0.02 |  |
| COc1ccc(C(=O)N2CCN(Cc3ccccc3)CC2)cc1 [Compound 1c, (4-Benzylpiperazin-1-yl)-(4-methoxyphenyl)methanone] | (44.2 ± 3.0%) | 3.94 ± 0.06 |  |
| O=C(c1ccc(O)cc1)N1CCN(Cc2ccccc2)CC1 [Compound 1d, (4-Benzylpiperazin-1-yl)-(4-hydroxyphenyl)methanone] | (35.2 ± 3.3%) | 4.11 ± 0.05 |  |
| O=C(c1ccc(Cl)cc1)N1CCN(Cc2ccccc2)CC1 [Compound 1e, 1-Benzyl-4-(4-chlorobenzoyl)piperazine] | (45.2 ± 7.6%) | 4.37 ± 0.04 |  |
| O=C(c1ccc(O)c(O)c1)N1CCN(c2ccccc2)CC1 [Compound 2a, (3,4-Dihydroxyphenyl)-(4-phenylpiperazin-1-yl)methanone] | (27.7 ± 3.0%) | 4.42 ± 0.04 |  |
| COc1cc(C(=O)N2CCN(c3ccccc3)CC2)ccc1O [Compound 2b, (4-Hydroxy-3-methoxyphenyl)-(4-phenylpiperazin-1-yl)methanone] | (24.3 ± 4.1%) | 3.85 ± 0.03 |  |
| COc1ccc(C(=O)N2CCN(c3ccccc3)CC2)cc1 [Compound 2c, (4-Methoxyphenyl)-(4-phenylpiperazin-1-yl)methanone] | (31.1 ± 5.3%) | 3.54 ± 0.05 |  |
| O=C(/C=C/c1ccc(O)c(O)c1)N1CCN(Cc2ccccc2)CC1 [Compound 3a, (E)-1-(4-Benzylpiperazin-1-yl)-3-(3,4-dihydroxyphenyl)prop-2-en-1-one] |  |  | pIC50 ±SEM Diphenolase (mushroom tyrosinase [1]; mushroom tyrosinase, pH 6.5): 4.18 ± 0.03; IC50 (mushroom tyrosinase [1]; read-out: IC50 tyrosinase inhibition, diphenolase): < 100 µM; radical scavenging activity (DPPH) [3]: 29%; IC50 (mushroom tyrosinase [2]; read-out: IC50 tyrosinase inhibition, monophenolase): < 100 µM |
| COc1cc(/C=C/C(=O)N2CCN(Cc3ccccc3)CC2)ccc1O [Compound 3b, (2E)-1-(4-Benzylpiperazin-1-yl)-3-(4-hydroxy-3-methoxyphenyl)prop-2-en-1-one] | (42.3 ± 3.4%) | 4.16 ± 0.02 |  |
| COc1ccc(/C=C/C(=O)N2CCN(Cc3ccccc3)CC2)cc1 [Compound 3c, (E)-1-(4-Benzylpiperazin-1-yl)-3-(4-methoxyphenyl)prop-2-en-1-one] | (43.5 ± 2.3%) | 3.86 ± 0.04 |  |
| O=C(/C=C/c1ccc(O)cc1)N1CCN(Cc2ccccc2)CC1 [Compound 3d, (E)-1-(4-Benzylpiperazin-1-yl)-3-(4-hydroxyphenyl)prop-2-en-1-one] | (43.0 ± 2.9%) | 4.54 ± 0.03 |  |
| O=C(/C=C/c1ccc(O)c(O)c1)N1CCN(c2ccccc2)CC1 [Compound 4a, (E)-3-(3,4-Dihydroxyphenyl)-1-(4-phenylpiperazin-1-yl)prop-2-en-1-one] |  |  | CC50 at 48 h [4]: 57.2 ± 2 µM; radical scavenging activity (DPPH) [3]: 65.0% |
| COc1cc(/C=C/C(=O)N2CCN(c3ccccc3)CC2)ccc1O [Compound 4b, (E)-3-(4-Hydroxy-3-methoxyphenyl)-1-(4-phenylpiperazin-1-yl)prop-2-en-1-one] | (51.5 ± 3.2%) | 4.50 ± 0.04 |  |
| O=C(c1ccc(O)c(O)c1)N1CCC(Cc2ccccc2)CC1 [Compound 5a, (4-Benzyl-1-piperidyl)-(3,4-dihydroxyphenyl)methanone] |  | 4.74 ± 0.04 | % inhibition ±SD Diphenolase (mushroom tyrosinase [1]): (30.9 ± 3.9%); radical scavenging activity (DPPH) [3]: 42% |
| COc1cc(C(=O)N2CCC(Cc3ccccc3)CC2)ccc1O [Compound 5b, (4-Benzyl-1-piperidyl)-(4-hydroxy-3-methoxy-phenyl)methanone] |  | 4.99 ± 0.01 | % inhibition ±SD Diphenolase (mushroom tyrosinase [1]): (13.2 ± 0.8%); radical scavenging activity (DPPH) [3]: 10% |
| COc1ccc(C(=O)N2CCC(Cc3ccccc3)CC2)cc1 [Compound 5c, 4-Benzyl-1-(4-methoxybenzoyl)piperidine] | (30.5 ± 1.6%) | 4.67 ± 0.01 |  |
| O=C(c1ccc(O)cc1)N1CCC(Cc2ccccc2)CC1 [Compound 5d, (4-Benzyl-1-piperidyl)-(4-hydroxyphenyl)methanone] |  | 4.59 ± 0.01 | % inhibition ±SD Diphenolase (mushroom tyrosinase [1]): (14.7 ± 1.6%) |
| O=C(/C=C/c1ccc(O)c(O)c1)N1CCC(Cc2ccccc2)CC1 [Compound 6a, (E)-1-(4-Benzyl-1-piperidyl)-3-(3,4-dihydroxyphenyl)prop-2-en-1-one] |  | 4.56 ± 0.01 | % inhibition ±SD Diphenolase (mushroom tyrosinase [1]): (18.5 ± 1.1%) |
| COc1cc(/C=C/C(=O)N2CCC(Cc3ccccc3)CC2)ccc1O [Compound 6b, (E)-1-(4-Benzyl-1-piperidyl)-3-(4-hydroxy-3-methoxy-phenyl)prop-2-en-1-one] |  | 4.53 ± 0.01 | % inhibition ±SD Diphenolase (mushroom tyrosinase [1]): (12.0 ± 1.5%); radical scavenging activity (DPPH) [3]: 28% |
| O=C(/C=C/c1ccc(O)cc1)N1CCC(Cc2ccccc2)CC1 [Compound 6d, (E)-1-(4-Benzyl-1-piperidyl)-3-(4-hydroxyphenyl)prop-2-en-1-one] |  |  | % inhibition ±SD Diphenolase (mushroom tyrosinase [1]): (20.3 ± 1.3%); % inhibition ±SD Monophenolase (mushroom tyrosinase [2]; at 200 μM (asterisk)): (48.3 ± 1.1%) |
| O=C(O)/C=C/c1ccc(O)cc1 [pCA, p-coumaric acid, reference compound] | (16.4 ± 13.0%) | 4.00 ± 0.01 |  |
| (E)-1-(1-Benzylpiperidin-4-yl)-3-(4-methoxyphenyl)prop-2-en-1-one [Compound 6c] | (22.1 ± 3.1%) | 4.85 ± 0.07 |  |
